Target: NAD(P)H dehydrogenase [quinone] 1 (Mus musculus) (UniProt Q64669)
Test: Induction of quinone reductase 1 activity in mouse Hepa-1c1c7 cells at 50 uM by MTT assay relative to untreated control
Format: cell-based
Settings: not given
Outline: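 Hepa 1c1c7 murine hepatoma cells treated with compound at 50 μM. QR1 measured by NADPH-dependent, menadiol-mediated reduction of MTT to formazan. Protein measured by crystal violet staining of identical plates. Specific activity is nmol formazan per mg protein per min. Induction ratio is treated versus DMSO-treated control.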

Chain of NAD(P)H dehydrogenase [quinone] 1 (Mus musculus) (Q64669 whole entry): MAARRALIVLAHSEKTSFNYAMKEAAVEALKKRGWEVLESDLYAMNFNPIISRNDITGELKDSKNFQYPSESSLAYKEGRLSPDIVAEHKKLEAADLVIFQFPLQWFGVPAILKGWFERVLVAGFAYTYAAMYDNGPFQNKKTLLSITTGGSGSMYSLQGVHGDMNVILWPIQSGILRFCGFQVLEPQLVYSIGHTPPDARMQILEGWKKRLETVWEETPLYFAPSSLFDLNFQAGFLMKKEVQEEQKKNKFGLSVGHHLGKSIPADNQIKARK

SMILES | Ratio
C=CCOC(=O)N1Cc2[nH]c3ccccc3c2C[C@H]1C(=O)O | 2.4
COC(=O)[C@@H]1Cc2c([nH]c3ccccc23)CN1 | 1.1
COC(=O)[C@@H]1Cc2c([nH]c3ccccc23)CN1Cc1ccccc1 | 1.6
COC(=O)[C@@H]1Cc2c([nH]c3ccccc23)CN1C(=O)NC1CCCCC1 | 1.1

Tested on: not listed separately
Test: Inhibition of TNF-alpha-induced NFkappaB activation in human HEK293 cells after 6 hrs by luciferase assay
Format: cell-based
Settings: HEK293, 6 h
Outline: (§1)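 Cells incubated 6 h with TNFα plus test compound, then luciferase activity measured. Results expressed as percent of TNFα-treated control. Screening concentration 50 μM.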

SMILES | IC50
COC(=O)[C@@H]1Cc2c([nH]c3ccccc23)CN1 | 38.9 µM
COC(=O)[C@@H]1Cc2c([nH]c3ccccc23)CN1Cc1ccccc1 | 30.7 µM

Target: NAD(P)H dehydrogenase [quinone] 1 (Mus musculus) (UniProt Q64669)
Test: Induction of quinone reductase 1 in mouse Hepa 1c1c7 cells assessed as concentration of compound required to double enzyme activity by MTT assay
Format: cell-based
Settings: not given
Outline: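 Dose-response in Hepa 1c1c7 cells, run for substances with induction ratio >2 at 50 μM. QR1 activity measured as menadiol-mediated, NADPH-dependent MTT reduction to formazan, normalised to crystal violet protein content. CD is the concentration that doubles specific activity relative to DMSO control.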

SMILES | CD
C=CCOC(=O)N1Cc2[nH]c3ccccc3c2C[C@H]1C(=O)O | 26.5 µM

Tested on: HEK293
Test: Inhibition of TNF-alpha-induced NFkappaB activation in human HEK293 cells assessed as cell survival at 50 uM after 6 hrs by luciferase assay relative to control
Format: cell-based
Settings: not given

SMILES | Survival
C=CCOC(=O)N1Cc2[nH]c3ccccc3c2C[C@H]1C(=O)O | 109%
COC(=O)[C@@H]1Cc2c([nH]c3ccccc23)CN1 | 38.6%
COC(=O)[C@@H]1Cc2c([nH]c3ccccc23)CN1Cc1ccccc1 | 28.8%
COC(=O)[C@@H]1Cc2c([nH]c3ccccc23)CN1C(=O)NC1CCCCC1 | 111%

Target: T1, Nitric oxide synthase, inducible (Mus musculus, UniProt P29477)
T1 sequence (P29477 whole entry): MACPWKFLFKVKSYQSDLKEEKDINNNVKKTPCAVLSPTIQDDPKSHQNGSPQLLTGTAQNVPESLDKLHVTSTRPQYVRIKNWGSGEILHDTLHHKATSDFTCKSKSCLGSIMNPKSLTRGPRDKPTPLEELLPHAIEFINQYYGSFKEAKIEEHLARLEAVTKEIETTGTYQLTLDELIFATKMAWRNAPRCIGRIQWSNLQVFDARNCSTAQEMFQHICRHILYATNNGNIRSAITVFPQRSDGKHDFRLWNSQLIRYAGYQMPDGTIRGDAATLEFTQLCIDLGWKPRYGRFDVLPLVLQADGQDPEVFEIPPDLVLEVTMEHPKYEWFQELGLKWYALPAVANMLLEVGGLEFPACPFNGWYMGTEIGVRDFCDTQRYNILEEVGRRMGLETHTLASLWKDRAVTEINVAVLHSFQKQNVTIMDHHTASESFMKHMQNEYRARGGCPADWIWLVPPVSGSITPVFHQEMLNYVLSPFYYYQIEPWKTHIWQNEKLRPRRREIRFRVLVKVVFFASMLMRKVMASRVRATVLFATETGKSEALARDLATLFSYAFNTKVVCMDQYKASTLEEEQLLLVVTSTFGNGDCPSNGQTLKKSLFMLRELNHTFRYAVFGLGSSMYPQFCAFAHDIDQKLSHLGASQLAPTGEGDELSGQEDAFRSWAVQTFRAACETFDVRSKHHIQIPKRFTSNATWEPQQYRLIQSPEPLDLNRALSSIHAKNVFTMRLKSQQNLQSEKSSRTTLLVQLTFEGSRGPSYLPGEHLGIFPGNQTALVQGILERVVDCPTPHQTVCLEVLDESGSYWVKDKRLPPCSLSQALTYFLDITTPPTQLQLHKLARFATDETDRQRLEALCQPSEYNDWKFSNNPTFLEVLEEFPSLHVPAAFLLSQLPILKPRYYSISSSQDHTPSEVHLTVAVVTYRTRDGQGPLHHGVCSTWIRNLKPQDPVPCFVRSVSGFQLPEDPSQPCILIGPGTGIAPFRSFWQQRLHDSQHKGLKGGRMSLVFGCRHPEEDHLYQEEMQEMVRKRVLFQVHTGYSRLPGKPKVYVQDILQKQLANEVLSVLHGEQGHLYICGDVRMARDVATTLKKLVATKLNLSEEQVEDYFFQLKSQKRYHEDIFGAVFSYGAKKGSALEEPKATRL
Test: Inhibition of iNOS-mediated nitric oxide production in LPS-stimulated mouse RAW 264.7 cells pretreated 15 mins before LPS challenge measured after 20 hrs relative to control
Format: cell-based
Settings: not given
Outline: (§2)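 RAW 264.7 cells cultured 24 h at 37°C, then given serially diluted compounds for 15 min before LPS (1 μg/mL) for 20 h. Nitrite in the medium measured with Griess reagent at 540 nm against a sodium nitrite standard curve. Cytotoxicity checked by SRB under the same conditions.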

SMILES | IC50
COC(=O)[C@@H]1Cc2c([nH]c3ccccc23)CN1Cc1ccccc1 | 32 µM
COC(=O)[C@@H]1Cc2c([nH]c3ccccc23)CN1C(=O)NC1CCCCC1 | 41.1 µM

Target: NAD(P)H dehydrogenase [quinone] 1 (Mus musculus) (UniProt Q64669)
Test: Induction of quinone reductase 1 activity in mouse Hepa-1c1c7 cells assessed as cell survival at 50 uM by MTT assay relative to control
Format: cell-based
Settings: not given

SMILES | Survival
C=CCOC(=O)N1Cc2[nH]c3ccccc3c2C[C@H]1C(=O)O | 82.9%
COC(=O)[C@@H]1Cc2c([nH]c3ccccc23)CN1 | 125%
COC(=O)[C@@H]1Cc2c([nH]c3ccccc23)CN1Cc1ccccc1 | 100%
COC(=O)[C@@H]1Cc2c([nH]c3ccccc23)CN1C(=O)NC1CCCCC1 | 71.5%

Target: T2, Aromatase (Homo sapiens, UniProt P11511)
T2 sequence (P11511 whole entry): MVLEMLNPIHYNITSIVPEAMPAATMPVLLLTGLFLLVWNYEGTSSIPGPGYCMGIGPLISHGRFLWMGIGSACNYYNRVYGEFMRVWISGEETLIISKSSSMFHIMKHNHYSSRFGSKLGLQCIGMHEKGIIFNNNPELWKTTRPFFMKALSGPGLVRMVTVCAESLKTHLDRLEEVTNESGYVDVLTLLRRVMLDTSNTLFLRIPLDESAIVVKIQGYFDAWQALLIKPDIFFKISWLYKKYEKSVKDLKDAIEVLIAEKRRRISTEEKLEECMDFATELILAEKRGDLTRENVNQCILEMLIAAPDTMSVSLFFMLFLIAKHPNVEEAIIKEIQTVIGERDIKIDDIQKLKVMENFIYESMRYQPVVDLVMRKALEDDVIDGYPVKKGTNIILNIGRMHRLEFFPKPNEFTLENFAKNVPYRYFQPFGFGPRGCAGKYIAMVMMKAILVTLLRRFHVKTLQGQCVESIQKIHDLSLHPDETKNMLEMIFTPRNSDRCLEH
Test: Inhibition of aromatase at 50 uM after 10 mins preincubation by plate reader relative to control
Settings: not given
Outline: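 CYP19 enzyme. Compound pre-incubated 10 min with an NADPH-regenerating system (NADP+, glucose 6-phosphate, G6PDH, MgCl2, albumin) in 50 mM potassium phosphate pH 7.4. Enzyme and 0.4 μM dibenzylfluorescein substrate then added, 30 min at 37 °C. Quenched with 2 N NaOH and incubated a further 2 h at 37 °C. Fluorescence read at ex 485/em 530 nm. Compound tested at 50 μM.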

SMILES | inhibition at 50 µM
C=CCOC(=O)N1Cc2[nH]c3ccccc3c2C[C@H]1C(=O)O | 38.4%
COC(=O)[C@@H]1Cc2c([nH]c3ccccc23)CN1 | 18.3%
COC(=O)[C@@H]1Cc2c([nH]c3ccccc23)CN1Cc1ccccc1 | 31.5%
COC(=O)[C@@H]1Cc2c([nH]c3ccccc23)CN1C(=O)NC1CCCCC1 | 33%

Tested on: MCF7
Test: Antiproliferative activity against human MCF7 cells after 72 hrs by SRB assay
Format: functional, cell-based
Settings: MCF7, 72 h
Outline: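 MCF7 cells, 1 × 10^4 per well, plated directly onto compounds and incubated 72 h at 37°C, 5% CO2. Fixed with 10% TCA, stained with 0.4% SRB in 1% acetic acid. Bound dye dissolved in 10 mM Tris pH 10.0, absorbance read at 515 nm. Survival expressed relative to DMSO-treated controls.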

SMILES | IC50
COC(=O)[C@@H]1Cc2c([nH]c3ccccc23)CN1C(=O)NC1CCCCC1 | 35.8 µM

Tested on: HEK293
Test: Inhibition of TNF-alpha-induced NFkappaB activation in human HEK293 cells at 50 uM after 6 hrs by luciferase assay relative to control
Format: cell-based
Settings: not given
Outline: as §1

SMILES | inhibition
C=CCOC(=O)N1Cc2[nH]c3ccccc3c2C[C@H]1C(=O)O | 35.6%
COC(=O)[C@@H]1Cc2c([nH]c3ccccc23)CN1 | 58.3%
COC(=O)[C@@H]1Cc2c([nH]c3ccccc23)CN1Cc1ccccc1 | 60.4%
COC(=O)[C@@H]1Cc2c([nH]c3ccccc23)CN1C(=O)NC1CCCCC1 | 44.7%

Target: T3, Nitric oxide synthase, inducible (Mus musculus) (UniProt P29477)
T3 sequence (whole entry): T1 sequence (P29477 whole entry)
Test: Inhibition of iNOS-mediated nitric oxide production in LPS-stimulated mouse RAW 264.7 cells assessed as cell survival at 50 uM pretreated 15 mins before LPS challenge measured after 20 hrs relative to control
Format: cell-based
Settings: not given
Outline: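 RAW 264.7 cells were incubated at 37°C, 5% CO2 for 24 h. They were then exposed to compound for 15 min before LPS (1 μg/mL) was added for 20 h. Cytotoxicity was measured by SRB staining under the same conditions. Survival is expressed as % relative to vehicle-treated controls at 50 μM.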

SMILES | Survival
C=CCOC(=O)N1Cc2[nH]c3ccccc3c2C[C@H]1C(=O)O | 135%
COC(=O)[C@@H]1Cc2c([nH]c3ccccc23)CN1 | 104%
COC(=O)[C@@H]1Cc2c([nH]c3ccccc23)CN1Cc1ccccc1 | 85.9%
COC(=O)[C@@H]1Cc2c([nH]c3ccccc23)CN1C(=O)NC1CCCCC1 | 79%

Tested on: MCF7
Test: Antiproliferative activity against human MCF7 cells assessed as survival at 50 uM after 72 hrs by SRB assay relative to control
Format: functional
Settings: MCF7, 72 h, read-out: Survival
Outline: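 MCF7 cells (1 × 10^4 per well) were plated onto compound and kept at 37°C, 5% CO2 for 72 h. Cells were fixed in 10% TCA for 30 min and stained with 0.4% SRB in 1% acetic acid for 30 min. Bound dye was dissolved in 10 mM Tris (pH 10.0) and read at 515 nm. Survival is given as % of DMSO-treated controls, screened at 50 μM.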

SMILES | viability at 50 µM
COC(=O)[C@@H]1Cc2c([nH]c3ccccc23)CN1C(=O)NC1CCCCC1 | 26.3%

Target: T3, Nitric oxide synthase, inducible (Mus musculus)
Test: Inhibition of iNOS-mediated nitric oxide production in LPS-stimulated mouse RAW 264.7 cells at 50 uM pretreated 15 mins before LPS challenge measured after 20 hrs relative to control
Format: cell-based
Settings: not given
Outline: as §2

SMILES | inhibition
C=CCOC(=O)N1Cc2[nH]c3ccccc3c2C[C@H]1C(=O)O | -6.3%
COC(=O)[C@@H]1Cc2c([nH]c3ccccc23)CN1 | 12.5%
COC(=O)[C@@H]1Cc2c([nH]c3ccccc23)CN1Cc1ccccc1 | 68.2%
COC(=O)[C@@H]1Cc2c([nH]c3ccccc23)CN1C(=O)NC1CCCCC1 | 53.8%
